ChEMBL document CHEMBL4219175, “Synthesis and biological evaluation of aminothiazoles against Histoplasma capsulatum and Cryptococcus neoformans” (Bioorg Med Chem, 2018)
≈ marks a conversion by molar mass, not a printed value.

Experiments:
[1] = test system: Cryptococcus neoformans; assay: Antifungal activity against wild-type fluconazole-sensitive Cryptococcus neoformans serotype D B3501 measured over 4 days; format: functional, organism-based; details: B3501, 96 h
Method in brief: (§1)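 YPD-grown exponential-phase yeasts, hemacytometer-counted, diluted into RPMI buffered to pH 7.0 with 25 mM HEPES (or pH 5.0 with […] for pH comparison) at 2 x 10^3 per well; two-fold series 40 to 0.078 µM, 37 °C, agitated twice daily. A595 followed over 4 days versus DMSO controls; day-3 turbidity fitted by 4-parameter regression for IC50; MIC = growth ≤10% of untreated.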

[2] = test system: Cryptococcus neoformans; assay: Antifungal activity against wild type fluconazole-sensitive Cryptococcus neoformans serotype A H99 at pH 5 measured over 4 days; format: functional, organism-based; details: var grubii H99 , 96 h; method in brief: as §1
[3] = test system: Histoplasma capsulatum; assay: Antifungal activity against RFP expressing Histoplasma capsulatum infected in LacZ-expressing mouse P388D1 cells incubated for 6 days measured daily by fluorescence assay; format: functional, organism-based
Method in brief: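 LacZ-expressing P388D1 macrophages (3x10^4 per well, adhered 3 h) infected with RFP Histoplasma yeasts at MOI 1:2 for 3 h, medium replaced with F-12 + 10% serum, overnight at 37 °C, then compound gradient added for 6 days. RFP fluorescence (530/590 nm) read daily; day-4 values relative to untreated infected cells fitted by non-linear regression; triplicate.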

[4] = test system: Histoplasma capsulatum; assay: Fungistatic activity against Histoplasma capsulatum OSU76 after 2 to 24 hrs by colony forming assay; format: functional, organism-based
[5] = test system: Histoplasma capsulatum; assay: Antifungal activity against Histoplasma capsulatum G217B ATCC 26032 at pH 5 measured over 5 days; format: functional, organism-based; details: G217B ATCC 26032, 120 h
Method in brief: (§2)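 Yeasts pre-grown in HMM (37 °C, 5% CO2) to exponential phase, counted by hemacytometer, diluted into RPMI buffered with 25 mM HEPES (pH 7.0) or 25 mM MOPS (pH 5.0) at 5 x 10^5 per well; two-fold dilutions 40 to 0.078 µM, 37 °C, agitated twice daily. A595 read over 5 days, normalized to DMSO controls; 4-day data fitted by 4-parameter regression for IC50; MIC = ≤10% growth.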

[6] = test system: Histoplasma capsulatum; assay: Antifungal activity against Histoplasma capsulatum G217B ATCC 26032 at pH 7 measured over 5 days; format: functional, organism-based; details: G217B ATCC 26032, 120 h; method in brief: as §2
[7] = Aqueous solubility of the compound at pH 5; format: physicochemical; details: aqueous medium
[8] = Therapeutic index, ratio of IC50 for mouse P388D1 cells to IC50 for wild type Cryptococcus neoformans serotype A H99; format: toxicity; details: read-out: Ratio IC50
Method in brief: (§3)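 Ratio of P388D1 IC50 (72 h resazurin viability, 80 to 0.3 µM) to yeast IC50 from RPMI/HEPES pH 7.0 broth dilution with A595 turbidity and 4-parameter regression.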

[9] = Aqueous solubility of the compound at pH 7; format: physicochemical; details: aqueous medium
[10] = Therapeutic index, ratio of IC50 for mouse P388D1 cells to IC50 for Histoplasma capsulatum OSU76; format: toxicity; details: read-out: Ratio IC50
[11] = test system: Cryptococcus neoformans; assay: Antifungal activity against fluconazole-resistant Cryptococcus neoformans serotype A TES9 harboring erg11 mutant measured over 4 days; format: functional, organism-based; details: TES9, 96 h; method in brief: as §1
[12] = test system: Cryptococcus neoformans; assay: Antifungal activity against wild type fluconazole-sensitive Cryptococcus neoformans serotype A H99 at pH 7 measured over 4 days; format: functional, organism-based; details: var grubii H99 , 96 h; method in brief: as §1
[13] = Ratio of aqueous solubility at pH 5 to aqueous solubility at pH 7; format: physicochemical; details: buffer
[14] = test system: Cryptococcus neoformans; assay: Antifungal activity against Cryptococcus neoformans TDY271 after 72 hrs by microdilution assay; format: functional, organism-based; details: TDY271, 72 h
[15] = test system: Cryptococcus neoformans; assay: Antifungal activity against fluconazole-resistant Cryptococcus neoformans serotype A MRL862 harboring erg11 mutant measured over 4 days; format: functional, organism-based; details: MRL862, 96 h; method in brief: as §1
[16] = test system: P388D1; assay: Cytotoxicity against mouse P388D1 cells assessed as reduction in cell viability after 72 hrs by resazurin-based fluorescence assay; details: P388D1, 72 h
Method in brief: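 P388D1 cells in Ham's F-12 + 10% FBS + 2 mM L-glutamine seeded at 5 x 10^3 per well, adhered overnight, exposed to compounds 80 to 0.3 µM for 72 h. Viability read as resorufin fluorescence (530/590 nm) after 0.1 mM resazurin, pre-saturation time points, versus untreated cells; three biological replicates; IC50 by non-linear regression.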

[17] = Therapeutic index, ratio of IC50 for mouse P388D1 cells to IC50 for Histoplasma capsulatum G217B ATCC 26032; format: toxicity; details: read-out: Ratio IC50; method in brief: as §3

| Structure (SMILES) | IC50 [2] [µM] | MIC90 [2] [µM] | IC50 [5] [µM] | MIC90 [5] [µM] | IC50 [6] [µM] | MIC90 [6] [µM] | solubility [7] [µg/mL] | selectivity ratio [8] | solubility [9] [µg/mL] | IC50 [12] [µM] | MIC90 [12] [µM] | Ratio [13] | IC50 [16] [µM] | selectivity ratio [17] | other results |
| --- | --- | --- | --- | --- | --- | --- | --- | --- | --- | --- | --- | --- | --- | --- | --- |
| O=C(Nc1ncc(Cc2cccc3ccccc23)s1)C1CCCCC1 | 3.04 | 5 (≈ 1.75 µg/mL) | 6.75 | 10 (≈ 3.5 µg/mL) | 0.48 | 1.25 (≈ 0.438 µg/mL) | 4 (≈ 11.4 µM) | > 60 | 4 (≈ 11.4 µM) | 0.67 | 1.25 (≈ 0.438 µg/mL) | 1 | > 40 | > 83 | IC50 [1]: 0.18 µM; MIC90 [1]: 0.63 µM (≈ 0.221 µg/mL); MIC ([3]; 144 h): 2.5 µM (≈ 0.876 µg/mL); IC50 ([3]; P388D1, 144 h): 1.26 µM; IC50 [4]: 0.87 µM; selectivity ratio [10]: 63; IC50 [11]: 0.2 µM; MIC90 [11]: 0.63 µM (≈ 0.221 µg/mL); IC50 [14]: 1.25 µM; IC50 [15]: 0.23 µM; MIC90 [15]: 0.63 µM (≈ 0.221 µg/mL) |
| O=C(Nc1ncc(Cc2ccccn2)s1)C1CCCCC1 | 15.6 | > 40 | > 20 | > 40 | 18.3 | 40 (≈ 12.1 µg/mL) | 480 (≈ 1590 µM) | > 6 | 340 (≈ 1130 µM) | 7.17 | 20 (≈ 6.03 µg/mL) | 1.4 | > 40 | > 2 |  |
| O=C(Nc1ncc(Cc2ccnc3ccccc23)s1)C1CCCCC1 | 4.29 | 10 (≈ 3.51 µg/mL) | 16.8 | 40 (≈ 14.1 µg/mL) | 3.05 |  | 130 (≈ 370 µM) | 5 | 70 (≈ 199 µM) | 3.24 |  | 1.9 | 13.9 | 5 |  |
